Compound activity (PubChem)
Rows were chosen to be rich in hits. Some 2.1% of all compounds tested hit in one or more screens of this group.
SMARCA2 act: SMARCA2 function activation, primary screen. MG213 cells, MMTV-luciferase reporter, dexamethasone, overnight. activation, % at 9.1 µM. actives 1% (n = 370,000); in the data active = activation above about 7.8%;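 note: 0% = vehicle wells and 100% = reference activator wells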
MC4R barr agon: agonists of human melanocortin 4 receptor (MC4R) beta-arrestin; P32245; U2OS MC4R beta-arrestin complementation, luminescence; percent of melanotan II response, DMSO zero; activation, % at 8.9 µM; actives 0.98% (n = 360,000); AID 540308;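 active = activation above a per-plate cutoff, the mean activation of sample wells on that plate plus 3 SD, cut at about 8% in these data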
Target sequence (P32245 whole entry, looked up): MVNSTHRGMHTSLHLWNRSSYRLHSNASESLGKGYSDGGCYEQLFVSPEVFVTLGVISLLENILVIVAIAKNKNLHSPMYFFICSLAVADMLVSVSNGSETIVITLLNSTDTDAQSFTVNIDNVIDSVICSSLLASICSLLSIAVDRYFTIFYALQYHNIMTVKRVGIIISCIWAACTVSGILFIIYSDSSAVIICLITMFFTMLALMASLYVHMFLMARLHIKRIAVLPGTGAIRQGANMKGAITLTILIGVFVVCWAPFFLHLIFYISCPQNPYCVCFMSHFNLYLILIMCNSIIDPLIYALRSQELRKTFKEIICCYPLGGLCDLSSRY
F508del corr: correctors of CFTR F508del function in bronchial epithelial cells | actives 0.36% (n = 350,000) | CFBE cells, YFP halide quenching; stimulated with forskolin plus potentiator P3; % fluorescence drop versus neutral controls | activity (quench increase), % at 7.58 µM | AID 720511;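 active = mean added fluorescence quench of at least 8% versus neutral control, with both replicates also reaching 8%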;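 note: cells transiently co-express mutant CFTR-F508del with the halide-sensitive YFP; corrector assay measuring rescue of mutant channel to the surface after 24 h compound exposure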
MC4R antagonist: antagonists of human melanocortin 4 receptor (MC4R); inhibition, % at 6.5 µM; MC4R-expressing cells, MTII-stimulated cAMP, LANCE TR-FRET; actives 0.48% (n = 360,000); P32245;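 active = inhibition above its plate's cutoff, the mean of tested wells on that plate plus 3 SD, cut at about 29% in these data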;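 note: 0% = Melanotan II alone and 100% = Melanotan II plus saturating MCL0020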
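Material: human MC4R-expressing U2OS cells. Probe or stimulus: Melanotan II challenge. Dosing: 6.5 µM single dose. Times: 30-min compound, 1-h challenge, 1-h detection, room temperature. Technique: TR-FRET with Eu-cAMP and labeled anti-cAMP, 671 nm. Replication: singlicate.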
cAMP nonselect: nonselective cAMP signaling inhibitor, MC4R antagonist counter-screen | shares compounds with MC4R antagonist | parental U2OS, forskolin cAMP, LANCE TR-FRET | inhibition, % at 6.5 µM | actives 26% (n = 1,600) | AID 602193;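 active = mean inhibition over triplicates above the low-control well mean plus 3 SD, set per campaign, cut at about 13% in these data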;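 note: signal is single emission at 671 nm which falls as cellular cAMP rises; 0% = forskolin-stimulated wells and 100% = buffer without forskolin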
MC4R cAMP antag: human MC4R cAMP antagonism confirmation; shares compounds with MC4R antagonist; MC4R-expressing cells, MTII-stimulated cAMP, TR-FRET; inhibition, % at 6.5 µM; actives 27% (n = 1,600); in the data active = inhibition above about 29%;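 note: 0% = agonist stimulated wells alone and 100% = agonist stimulated wells plus saturating reference antagonist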
* marks the source's active call; other numbers are inactive results; ! = a repeat was not active.

CNC(=O)C(C)c1ncc(C(F)(F)F)cc1Cl (configuration not stated) was read as SMARCA2 act -3.0, MC4R barr agon 0.6, F508del corr -1.5, MC4R antagonist 31.1*, cAMP nonselect 0.8 and MC4R cAMP antag -8.1.
For CC=Cc1ccc2n(c1=O)C[C@H]1[C@H](CO)[C@@H](C(=O)NCCC)N(Cc3ccccn3)[C@@H]21 (mixture of isomers) the results were F508del corr -3.1.
`COc1cc(OC)cc(C(=O)Nc2nc3ccc(S(C)(=O)=O)cc3s2)c1` gave SMARCA2 act -1.3, MC4R barr agon -3.2, F508del corr 6.5, MC4R antagonist 33.9*, cAMP nonselect -1.9 and MC4R cAMP antag -5.4.
For CC(C)(C)NC(=O)NC(=O)COC(=O)CNC(=O)c1cc(Cl)cc([N+](=O)[O-])c1 the results were SMARCA2 act -3.2, MC4R barr agon -5.5, F508del corr -4.0, MC4R antagonist 29.6*, cAMP nonselect 10.7 and MC4R cAMP antag 11.8.
`O=C(CSc1c2c(nc3ccc(Cl)cc13)CCCC2)N1CCN(C(=O)c2ccco2)CC1` gave SMARCA2 act 2.6, MC4R barr agon -1.7, F508del corr 1.4, MC4R antagonist 40.5*, cAMP nonselect -9.5 and MC4R cAMP antag 20.7.
Cc1ccc2cc(CCNC(=O)CC(C)(C)C)c(=O)[nH]c2c1C was read as SMARCA2 act -2.2, MC4R barr agon -1.3, F508del corr -3.2 and MC4R antagonist 10.8.
`CC(C)C1CC(CCNCc2ccc3c(c2)OCO3)(c2ccccc2)CCO1` (configuration not stated) gave SMARCA2 act -1.2, MC4R barr agon 2.6, F508del corr 3.9, MC4R antagonist 33.5*, cAMP nonselect 0.1 and MC4R cAMP antag 40.8*.
CN1CCN(C(=O)C[C@H]2C[C@@H]3c4cc(NC(=O)Nc5ccccc5F)ccc4O[C@@H]3[C@@H](CO)O2)CC1 was read as F508del corr -3.1.
`O=c1ccsc2ccccc12` gave SMARCA2 act -1.6, MC4R barr agon -0.4, F508del corr 1.6 and MC4R antagonist 0.4.
For COCCCn1c(=O)/c(=C\c2ccccc2OC(F)F)s/c1=C(/C#N)C(N)=O the results were SMARCA2 act -2.5, MC4R barr agon 1.9, F508del corr -0.7 and MC4R antagonist -2.4.
NC(=NCCCCCCN=C(N)/N=C(\N)Nc1ccc(Cl)cc1)/N=C(\N)Nc1ccc(Cl)cc1 was read as SMARCA2 act -3.1, MC4R barr agon 2.1, F508del corr 11.5*!, MC4R antagonist 80.3*!, cAMP nonselect -11.2 and MC4R cAMP antag 71.0*.
Screening COc1cc(NC(=O)c2csc(-c3ccncc3)n2)cc(C(=O)Nc2cccc(C(F)(F)F)c2)c1 returned SMARCA2 act 1.1, MC4R barr agon 1.9, F508del corr 2.9, MC4R antagonist 39.0*!, cAMP nonselect 0.2 and MC4R cAMP antag 4.1.
CCCCNC(=O)COC(=O)c1c2c(nc3ccccc13)/C(=C/c1cccs1)CC2 was read as SMARCA2 act 1.8, MC4R barr agon 5.0 and MC4R antagonist 13.3.
O=C(Nc1cccc(Cl)c1)N[C@H]1CC[C@@H](CCNC(=O)C2CCCCC2)O[C@@H]1CO was read as F508del corr 0.4.
CCSc1nnc(NC(=O)c2nc(S(=O)(=O)Cc3ccc(F)cc3)ncc2Cl)s1 was read as SMARCA2 act -2.6, MC4R barr agon -2.0, F508del corr 1.6, MC4R antagonist 49.1*, cAMP nonselect 14.4* and MC4R cAMP antag 20.3.
CS(=O)(=O)c1ccc(C(=O)OCC(=O)NC(=O)C2COc3ccccc3O2)cc1[N+](=O)[O-] (configuration not stated) was read as SMARCA2 act -2.0, MC4R barr agon -1.9, F508del corr -1.7, MC4R antagonist 30.8*, cAMP nonselect 12.7 and MC4R cAMP antag 21.4.
Screening CN/C=C1\C(=O)C(C)(C)Oc2ccc3ccc(=O)oc3c21 returned SMARCA2 act -1.5, MC4R barr agon -1.6 and MC4R antagonist 9.4.
For CCc1c(C2(O)CCCCC2)[nH]c2ccc(C(=O)OC)cc12 the results were SMARCA2 act 3.6, MC4R barr agon 2.2, F508del corr 1.4 and MC4R antagonist 8.8.
For CC1(C)CC(=O)C(C=NCCN2CCN(C3CC(=O)N(c4ccc(Br)cc4)C3=O)CC2)=C(O)C1 (configuration not stated) the results were SMARCA2 act -0.9, MC4R barr agon 3.4, F508del corr 0.0, MC4R antagonist 33.4*, cAMP nonselect -3.5 and MC4R cAMP antag -18.8.
O=C(C[C@H]1C[C@@H]2c3cc(NC(=O)CC4CC4)ccc3O[C@@H]2[C@H](CO)O1)NCCN1CCCCC1 was read as F508del corr -0.9.
Screening CC(=O)Oc1ccc2c(=O)oc(-c3ccccc3)nc2c1 returned SMARCA2 act -2.9, MC4R barr agon 0.3, F508del corr 2.6 and MC4R antagonist 14.7.
Cc1cc(C(=O)COC(=O)C2=NN(c3ccccc3)C(=O)CC2)c(C)n1CC(F)(F)F was read as SMARCA2 act -2.2, MC4R barr agon 1.9, F508del corr -3.0, MC4R antagonist 29.7*, cAMP nonselect 0.0 and MC4R cAMP antag -6.4.
For CCC(=O)N1CC(=O)N2[C@H](CO)[C@H](c3ccc(-c4ccncc4)cc3)[C@@H]2C1 the results were F508del corr 1.9.
`CCC(=O)N(C)C[C@@H]1Oc2ncc(-c3ccc(C(=O)N(C)C)cc3)cc2C(=O)N([C@H](C)CO)C[C@H]1C` gave F508del corr 2.0.
For O=C(CN1C(=O)C2CC=CCC2C1=O)NCc1cccs1 (configuration not stated) the results were SMARCA2 act -3.8, MC4R barr agon -0.6, MC4R antagonist 31.4*, cAMP nonselect -2.5 and MC4R cAMP antag 0.9.
CNC(=O)NC(=O)CSc1nc(-c2cccs2)c(C#N)c(=O)[nH]1 was read as SMARCA2 act -0.8, MC4R barr agon -0.8, F508del corr 1.8, MC4R antagonist 121.3*, cAMP nonselect 86.7* and MC4R cAMP antag 153.5*.
Cc1cccc(C(=O)Nc2ccc(C(=O)/C=C/c3cccnc3)cc2)c1 was read as SMARCA2 act 1.6, MC4R barr agon 0.1, MC4R antagonist 29.9*, cAMP nonselect -8.7 and MC4R cAMP antag 2.0.
Screening O=Cc1s/c(=N\S(=O)(=O)c2ccccc2)n(CCCCl)c1Cl returned SMARCA2 act -12.5, MC4R barr agon -4.7, F508del corr -4.9, MC4R antagonist 45.9*, cAMP nonselect 10.7 and MC4R cAMP antag 19.0.
`CCOC(=O)CC(=O)NC(C)(C)CCCCC(C)(C)NC(=O)CC(=O)OCC` gave SMARCA2 act -0.7, MC4R barr agon -0.5, F508del corr 1.3, MC4R antagonist 28.6*, cAMP nonselect -2.6 and MC4R cAMP antag 0.6.
